Experimental data from ChEMBL document CHEMBL3779838, “Inhibitory effect of flavonoids on human glutaminyl cyclase” (Bioorg Med Chem, 2016).

Key:
[1] = target: T1, Glutaminyl-peptide cyclotransferase (Homo sapiens, UniProt Q16769); assay: Inhibition of human recombinant glutaminyl cyclase expressed in Escherichia coli at 100 uM using H-Gln-Gln-H substrate measured for 15 mins by spectrophotometry relative to control
Target sequence in this assay (Q16769 29-361 limits assumed): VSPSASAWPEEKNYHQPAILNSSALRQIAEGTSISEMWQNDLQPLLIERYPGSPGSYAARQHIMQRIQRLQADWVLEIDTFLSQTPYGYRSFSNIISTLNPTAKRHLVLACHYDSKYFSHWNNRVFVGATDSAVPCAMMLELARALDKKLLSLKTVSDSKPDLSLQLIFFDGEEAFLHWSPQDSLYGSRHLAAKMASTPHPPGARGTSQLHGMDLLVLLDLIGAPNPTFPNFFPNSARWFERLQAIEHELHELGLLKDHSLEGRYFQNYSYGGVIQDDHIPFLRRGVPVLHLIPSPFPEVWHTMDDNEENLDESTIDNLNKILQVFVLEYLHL

[2] = target: T1, Glutaminyl-peptide cyclotransferase; assay: Inhibition of human recombinant glutaminyl cyclase expressed in Escherichia coli using H-Gln-Gln-H substrate measured for 15 mins by spectrophotometry
Procedure, shortened: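 Recombinant hQC expressed in E. coli is tested in a glutamic acid dehydrogenase-coupled reaction: 0–4 mM H-Gln-Gln-H, 30 units/ml GDH, 0.5 mM NADH/H+, 15 mM α-ketoglutaric acid, 0.05 M Tris–HCl pH 8.0. Inhibitor is added at several concentrations with the enzyme to start the reaction, and A340 loss is read over 15 min. IC50 is read graphically from log concentration vs % inhibition. Triplicate.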
Target sequence in this assay (Q16769 whole entry): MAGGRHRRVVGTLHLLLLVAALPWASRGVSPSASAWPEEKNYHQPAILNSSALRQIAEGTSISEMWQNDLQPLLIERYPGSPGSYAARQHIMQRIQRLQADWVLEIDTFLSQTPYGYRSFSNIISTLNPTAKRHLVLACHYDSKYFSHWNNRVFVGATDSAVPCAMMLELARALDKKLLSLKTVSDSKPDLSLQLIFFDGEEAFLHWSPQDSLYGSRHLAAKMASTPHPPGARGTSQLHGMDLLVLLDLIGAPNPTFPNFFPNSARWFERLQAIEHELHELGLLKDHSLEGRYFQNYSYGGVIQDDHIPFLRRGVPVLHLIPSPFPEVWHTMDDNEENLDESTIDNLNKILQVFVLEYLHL

| inhibition [1] [%] | IC50 [2] [µM] | Structure (SMILES) |
| --- | --- | --- |
| 71.7 | – | COc1ccc(-c2cc(=O)c3c(O)cc(O)cc3o2)c(OC)c1 |
| 75.2 | – | COc1ccc(-c2cc(=O)c3ccc(O)cc3o2)cc1 |
| 75.2 | – | O=c1cc(-c2ccc(O)cc2)oc2cc(O)cc(O)c12 |
| 71.8 | 45.2 | O=c1cc(-c2ccc(O)cc2)oc2cc(O)ccc12 |
